What is called IC50 is the concentration that inhibits the measured activity by half. Low readings indicate greater potency, high ones weaker potency.

This note sets out measurements from ChEMBL document CHEMBL5649170, “Sustained microglial depletion with CSF1R inhibitor impairs parenchymal plaque development in an Alzheimer's disease model” (Nat Commun, 2019).

Data set [1] has as its system Mus musculus. The data set can be described thus: Antialzheimer activity in mouse harboring CX3CR1-GFP+/- assessed as microglial elimination in brain at 600 ppm administered as chow for 7 days relative to control. To be noted: route po, time 7 day. The data set is classed as functional.
For data set [2], the target named is RAC-gamma serine/threonine-protein kinase (Homo sapiens, UniProt Q9Y243). The data set can be described thus: Inhibition of AKT3 (unknown origin).
Data set [3] deals with Mus musculus. The data set can be described thus: Antialzheimer activity in 5XFAD mouse assessed as number of Iba positive cells per FOV in retro spinal cortex at 1200 ppm administered as rodent chow starting from 1.5 months and measured after 7 months (reference value: 473 to 792). The class given is functional. As to conditions: route po, time 5.5 months, 4015 h.
Data set [4] deals with Mus musculus. The data set can be described thus: Antialzheimer activity in 5XFAD mouse assessed as number of entries to center zone at 1200 ppm administered as rodent chow for 10 to 24 weeks by Open field test (reference value: 22 to 55). The data set is classed as functional. As to conditions: route po, time 10-24 weeks.
Data set [5] deals with Tyrosine-protein kinase Fgr (Homo sapiens, UniProt P09769). As to the kind of experiment: Inhibition of FGR (unknown origin).
Sequence of Tyrosine-protein kinase Fgr (P09769 whole entry): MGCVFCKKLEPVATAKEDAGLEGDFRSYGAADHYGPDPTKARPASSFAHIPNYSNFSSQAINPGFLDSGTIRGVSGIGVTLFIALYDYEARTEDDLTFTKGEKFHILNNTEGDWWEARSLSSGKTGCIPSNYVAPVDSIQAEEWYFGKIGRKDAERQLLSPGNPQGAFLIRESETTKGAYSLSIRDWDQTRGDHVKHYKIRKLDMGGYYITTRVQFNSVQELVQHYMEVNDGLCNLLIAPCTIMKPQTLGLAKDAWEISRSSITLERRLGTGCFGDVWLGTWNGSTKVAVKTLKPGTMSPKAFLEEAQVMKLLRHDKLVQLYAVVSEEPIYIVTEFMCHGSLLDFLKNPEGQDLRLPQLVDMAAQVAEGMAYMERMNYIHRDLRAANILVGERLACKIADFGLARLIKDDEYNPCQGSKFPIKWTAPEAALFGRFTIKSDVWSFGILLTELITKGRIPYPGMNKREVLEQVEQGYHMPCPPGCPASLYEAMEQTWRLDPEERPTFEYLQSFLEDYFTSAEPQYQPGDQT
Data set [6] addresses Mitogen-activated protein kinase 13 (Homo sapiens, UniProt O15264). As to the kind of experiment: Inhibition of MAPK13 (unknown origin).
A short description of data set [7]: Toxicity in wildtype mouse assessed as proportion of time spent freezing at 1200 ppm administered as rodent chow for 10 to 24 weeks by […] (reference value: 0.10 to 0.53). To be noted: in vivo, po, time 10-24 weeks.
The nature of data set [8]: Prevention of Kcnq3 gene downregulation in 5XFAD mouse hippocampus assessed as percent change in Reads Per kilo base per Million mapped reads at 1200 ppm administered as rodent chow starting from 1.5 months and measured after 7 months by RNA-Seq analysis (reference value: 55.386 to 68.581 %). The class given is functional. As to conditions: route po, time 5.5 months, 4015 h.

Data set [9] deals with Serine/threonine-protein kinase Nek1 (Homo sapiens, UniProt Q96PY6). As to the kind of experiment: Inhibition of NEK1 (unknown origin).
Data set [10] deals with Glycogen synthase kinase-3 beta (Homo sapiens, UniProt P49841). As to the kind of experiment: Inhibition of GSK3B (unknown origin).
In data set [11] the test system is Mus musculus. As to the kind of experiment: Antialzheimer activity in wildtype mouse assessed as number of Iba positive cells per FOV in […] cortex at 1200 ppm administered as rodent chow starting from 1.5 months and measured after 7 months (reference value: 322 to 632). The data set is classed as functional. As to conditions: route po, time 5.5 months, 4015 h.

Data set [12] deals with Mus musculus. The data set can be described thus: Antialzheimer activity in 5XFAD mouse assessed as number of Iba positive cells per FOV in somatosensory cortex at 1200 ppm administered as rodent chow starting from 1.5 months and measured after 7 months (reference value: 335 to 848). The class given is functional. As to conditions: route po, time 5.5 months, 4015 h.
Data set [13] relates to Mus musculus. The data set can be described thus: Antialzheimer activity in 5XFAD mouse assessed as amyloidbeta40 level in detergent soluble thalamus fraction measured per microgram protein at 1200 ppm administered as rodent chow starting from 1.5 months and measured after 7 months by ELISA (reference value: 0 to 0.047 pg). The data set is classed as functional. To be noted: route po, time 5.5 months, 4015 h. In outline: (§1)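 PLX5622 at 1200 ppm in chow given to 5xFAD mice from 1.5 months to 4 or 7 months of age; cortex and thalamus homogenized in TPER (detergent-soluble), pellets re-homogenized in 70% formic acid and spun 100,000 g, 1 h, 4 °C (insoluble); protein by Bradford/Lowry; Aβ species measured by Meso Scale electrochemiluminescence immunoassay, normalized to protein; n = 7–8 per group at 7 months.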
A general note: In an ELISA, binding on a coated surface is turned into a signal by an enzyme label.

Data set [14] relates to Mus musculus. The data set can be described thus: Antialzheimer activity in 5XFAD mouse assessed as number of GFAP positive cells per FOV at 1200 ppm administered as rodent chow starting from 1.5 months to 4 months followed by compound removal and measured after 1 month by immunolabeling based confocal microscopic analysis (reference value: 20 to 71). The class given is functional. As to conditions: route po, time 2.5 months, 1825 h.

Data set [15] addresses Serine/threonine-protein kinase Sgk2 (Homo sapiens, UniProt Q9HBY8). As to the kind of experiment: Inhibition of SGK2 (unknown origin).
The target in data set [16] is Serine/threonine-protein kinase mTOR (Homo sapiens, UniProt P42345). As to the kind of experiment: Inhibition of FRAP1 (unknown origin).
Data set [17] has as its target Serine/threonine-protein kinase PLK1 (Homo sapiens, UniProt P53350). As to the kind of experiment: Inhibition of PLK1 (unknown origin).
Data set [18] can be described thus: Prevention of Dynll1 gene downregulation in 5XFAD mouse hippocampus assessed as percent change in Reads Per kilo base per Million mapped reads at 1200 ppm administered as rodent chow starting from 1.5 months and measured after 7 months by RNA-Seq analysis (reference value: 79.087 to 86.108 %). The data set is classed as functional. As to conditions: route po, time 5.5 months, 4015 h.

Data set [19] deals with Mus musculus. The data set can be described thus: Antialzheimer activity in 5XFAD mouse assessed as amyloidbeta42 level in detergent insoluble cortex fraction measured per microgram protein at 1200 ppm administered as rodent chow starting from 1.5 months and measured after 4 months by ELISA (reference value: 184693 to 3485624 pg). The data set is classed as functional. To be noted: route po, time 2.5 months, 1825 h. In outline: as §1

The next data set deals with Misshapen-like kinase 1 (Homo sapiens, UniProt Q8N4C8). As to the kind of experiment: Inhibition of MINK1 (unknown origin).
Sequence of Misshapen-like kinase 1 (Q8N4C8 whole entry): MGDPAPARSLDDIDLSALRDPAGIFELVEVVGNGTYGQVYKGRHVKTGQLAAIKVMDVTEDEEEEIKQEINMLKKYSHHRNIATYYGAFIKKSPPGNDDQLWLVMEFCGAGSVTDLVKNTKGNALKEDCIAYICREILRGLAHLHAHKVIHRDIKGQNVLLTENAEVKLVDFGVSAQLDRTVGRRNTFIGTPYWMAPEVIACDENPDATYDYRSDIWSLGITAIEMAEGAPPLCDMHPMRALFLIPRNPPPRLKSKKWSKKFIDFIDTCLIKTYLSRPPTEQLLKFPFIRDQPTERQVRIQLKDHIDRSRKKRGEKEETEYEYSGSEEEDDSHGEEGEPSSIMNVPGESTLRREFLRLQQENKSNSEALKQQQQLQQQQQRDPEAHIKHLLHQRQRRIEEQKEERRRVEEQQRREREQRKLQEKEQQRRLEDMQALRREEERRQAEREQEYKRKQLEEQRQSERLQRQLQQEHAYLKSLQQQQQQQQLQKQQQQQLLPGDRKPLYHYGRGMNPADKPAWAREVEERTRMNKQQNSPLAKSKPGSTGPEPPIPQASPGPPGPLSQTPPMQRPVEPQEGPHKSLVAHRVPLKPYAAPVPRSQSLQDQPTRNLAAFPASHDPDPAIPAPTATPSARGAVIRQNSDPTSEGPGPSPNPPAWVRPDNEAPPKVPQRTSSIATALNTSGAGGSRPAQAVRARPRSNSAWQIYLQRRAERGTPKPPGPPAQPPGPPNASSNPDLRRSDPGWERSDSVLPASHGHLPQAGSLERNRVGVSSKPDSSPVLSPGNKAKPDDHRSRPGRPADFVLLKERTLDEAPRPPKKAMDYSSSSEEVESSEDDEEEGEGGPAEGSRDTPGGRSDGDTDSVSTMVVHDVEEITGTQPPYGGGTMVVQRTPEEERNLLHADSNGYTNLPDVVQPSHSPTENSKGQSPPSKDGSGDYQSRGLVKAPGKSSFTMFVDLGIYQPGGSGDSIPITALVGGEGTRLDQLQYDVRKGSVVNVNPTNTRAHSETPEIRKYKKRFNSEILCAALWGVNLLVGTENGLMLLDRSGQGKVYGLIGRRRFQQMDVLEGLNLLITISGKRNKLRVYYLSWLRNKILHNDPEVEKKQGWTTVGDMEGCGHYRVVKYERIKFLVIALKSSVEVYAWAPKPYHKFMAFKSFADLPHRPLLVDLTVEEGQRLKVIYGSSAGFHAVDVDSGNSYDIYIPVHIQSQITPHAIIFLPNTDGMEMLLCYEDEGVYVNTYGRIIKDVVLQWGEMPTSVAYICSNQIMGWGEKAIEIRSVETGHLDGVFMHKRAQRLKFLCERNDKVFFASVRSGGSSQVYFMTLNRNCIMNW
In data set [20] the target is Platelet-derived growth factor receptor alpha (Homo sapiens, UniProt P16234). The data set can be described thus: Inhibition of PDGFRA (unknown origin).
Sequence of Platelet-derived growth factor receptor alpha (P16234 whole entry): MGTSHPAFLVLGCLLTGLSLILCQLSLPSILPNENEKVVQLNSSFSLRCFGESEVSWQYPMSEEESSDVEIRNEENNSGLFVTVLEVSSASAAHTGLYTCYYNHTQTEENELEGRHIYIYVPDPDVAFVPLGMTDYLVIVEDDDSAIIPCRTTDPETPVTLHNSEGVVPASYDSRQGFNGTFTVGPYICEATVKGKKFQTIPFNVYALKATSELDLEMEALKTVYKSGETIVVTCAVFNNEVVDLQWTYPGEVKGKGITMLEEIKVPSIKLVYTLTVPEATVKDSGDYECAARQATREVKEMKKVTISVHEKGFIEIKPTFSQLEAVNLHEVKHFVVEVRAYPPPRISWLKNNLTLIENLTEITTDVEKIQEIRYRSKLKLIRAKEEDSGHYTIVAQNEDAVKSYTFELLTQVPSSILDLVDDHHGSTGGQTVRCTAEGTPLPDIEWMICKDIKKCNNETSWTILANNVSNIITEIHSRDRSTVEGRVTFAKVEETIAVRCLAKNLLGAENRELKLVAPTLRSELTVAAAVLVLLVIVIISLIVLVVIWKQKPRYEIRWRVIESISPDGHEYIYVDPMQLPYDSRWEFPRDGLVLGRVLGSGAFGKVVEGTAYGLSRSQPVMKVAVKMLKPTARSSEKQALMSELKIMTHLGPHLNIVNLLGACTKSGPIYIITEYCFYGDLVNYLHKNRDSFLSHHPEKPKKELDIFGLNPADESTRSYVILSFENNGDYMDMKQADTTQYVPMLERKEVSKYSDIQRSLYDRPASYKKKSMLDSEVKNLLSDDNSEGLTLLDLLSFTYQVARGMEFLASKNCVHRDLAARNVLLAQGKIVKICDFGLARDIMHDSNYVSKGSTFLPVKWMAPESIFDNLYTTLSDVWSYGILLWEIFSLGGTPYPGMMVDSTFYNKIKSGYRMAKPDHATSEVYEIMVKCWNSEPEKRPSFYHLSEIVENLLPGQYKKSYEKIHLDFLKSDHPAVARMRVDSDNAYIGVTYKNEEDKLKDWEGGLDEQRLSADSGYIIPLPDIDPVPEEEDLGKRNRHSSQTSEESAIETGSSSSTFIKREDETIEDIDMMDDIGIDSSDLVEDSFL
Data set [21] in a line: Effect on Hexb gene expression in 5XFAD mouse cortex at 1200 ppm administered as rodent chow starting from 1.5 months and measured after 7 months by RNA-Seq analysis (reference value: 70.260 to 103.252 RPKM). The class given is functional. To be noted: route po, time 5.5 months, 4015 h.
Data set [22] is described as follows: Effect on Ctsz gene expression in 5XFAD mouse cortex at 1200 ppm administered as rodent chow starting from 1.5 months and measured after 7 months by RNA-Seq analysis (reference value: 27.650 to 42.003 RPKM). The class given is functional. As to conditions: route po, time 5.5 months, 4015 h.
In data set [23] the target is Mitogen-activated protein kinase 3 (Homo sapiens, UniProt P27361). As to the kind of experiment: Inhibition of MAPK3 (unknown origin).
Sequence of Mitogen-activated protein kinase 3 (P27361 whole entry): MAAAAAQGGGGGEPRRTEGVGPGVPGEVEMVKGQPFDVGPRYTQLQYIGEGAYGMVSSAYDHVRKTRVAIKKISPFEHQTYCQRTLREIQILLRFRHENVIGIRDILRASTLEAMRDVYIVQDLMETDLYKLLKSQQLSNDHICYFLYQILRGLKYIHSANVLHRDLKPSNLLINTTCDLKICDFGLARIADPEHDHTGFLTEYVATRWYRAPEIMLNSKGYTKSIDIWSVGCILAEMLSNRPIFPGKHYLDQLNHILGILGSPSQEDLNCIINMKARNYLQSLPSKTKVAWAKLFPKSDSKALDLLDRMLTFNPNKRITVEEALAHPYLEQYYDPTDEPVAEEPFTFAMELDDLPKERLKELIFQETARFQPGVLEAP
The target of data set [24] is Maternal embryonic leucine zipper kinase (Homo sapiens, UniProt Q14680). As to the kind of experiment: Inhibition of MELK (unknown origin).
Data set [25] can be described thus: Toxicity in wildtype mouse assessed as time to locate platform at 1200 ppm administered as rodent chow for 10 to 24 weeks by Morris water maze test (reference value: 3.195 to 56.218 sec). As to conditions: in vivo, po, time 10-24 weeks.
The nature of data set [26]: Drug concentration in mouse brain at 300 ppm administered as rodent chow for 14 days. The data set is classed as ADME, tissue-based. As to conditions: route po, time 14 day, read-out: Ct.
The subject of data set [27] is Mus musculus. As to the kind of experiment: Antialzheimer activity in 5XFAD mouse assessed as average speed at 1200 ppm administered as rodent chow for 10 to 24 weeks by Open field test (reference value: 0.024 to 0.076 meter/s). As to conditions: route po, time 10-24 weeks. The data set is classed as functional.
Data set [28] addresses Protein kinase C iota type (Homo sapiens, UniProt P41743). As to the kind of experiment: Inhibition of PRKCI (unknown origin).
For data set [29], the target named is Rho-associated protein kinase 1 (Homo sapiens, UniProt Q13464). The data set can be described thus: Inhibition of ROCK1 (unknown origin).
Data set [30] in a line: Effect on Ctsz gene expression in 5XFAD mouse hippocampus at 1200 ppm administered as rodent chow starting from 1.5 months and measured after 7 months by RNA-Seq analysis (reference value: 34.576 to 51.120 RPKM). The class given is functional. To be noted: route po, time 5.5 months, 4015 h.
For data set [31], the target named is Tyrosine-protein kinase receptor UFO (Homo sapiens, UniProt P30530). The data set can be described thus: Inhibition of AXL (unknown origin).
Data set [32] concerns Mus musculus. The data set can be described thus: Antialzheimer activity in wildtype mouse assessed as number of Iba positive cells per FOV in somatosensory cortex at 1200 ppm administered as rodent chow starting from 1.5 months and measured after 4 months (reference value: 304 to 351). The class given is functional. To be noted: route po, time 2.5 months, 1825 h.

Sequence of Protein kinase C iota type (P41743 whole entry): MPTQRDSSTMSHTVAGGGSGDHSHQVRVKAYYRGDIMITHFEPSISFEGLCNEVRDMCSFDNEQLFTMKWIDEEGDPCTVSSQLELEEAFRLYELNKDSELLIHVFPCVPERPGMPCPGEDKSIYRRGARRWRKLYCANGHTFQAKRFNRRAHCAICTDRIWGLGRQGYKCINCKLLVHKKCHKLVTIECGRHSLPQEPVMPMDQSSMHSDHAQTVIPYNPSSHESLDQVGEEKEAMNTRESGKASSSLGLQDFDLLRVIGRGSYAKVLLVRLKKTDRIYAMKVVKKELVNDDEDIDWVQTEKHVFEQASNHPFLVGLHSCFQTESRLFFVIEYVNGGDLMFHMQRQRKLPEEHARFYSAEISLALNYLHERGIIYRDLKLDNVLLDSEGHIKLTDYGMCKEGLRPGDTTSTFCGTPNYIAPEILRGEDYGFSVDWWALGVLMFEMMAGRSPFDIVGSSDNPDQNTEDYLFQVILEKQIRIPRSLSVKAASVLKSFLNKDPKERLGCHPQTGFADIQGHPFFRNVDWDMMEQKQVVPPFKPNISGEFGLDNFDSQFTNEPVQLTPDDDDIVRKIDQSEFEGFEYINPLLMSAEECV
Sequence of Serine/threonine-protein kinase Sgk2 (Q9HBY8 whole entry): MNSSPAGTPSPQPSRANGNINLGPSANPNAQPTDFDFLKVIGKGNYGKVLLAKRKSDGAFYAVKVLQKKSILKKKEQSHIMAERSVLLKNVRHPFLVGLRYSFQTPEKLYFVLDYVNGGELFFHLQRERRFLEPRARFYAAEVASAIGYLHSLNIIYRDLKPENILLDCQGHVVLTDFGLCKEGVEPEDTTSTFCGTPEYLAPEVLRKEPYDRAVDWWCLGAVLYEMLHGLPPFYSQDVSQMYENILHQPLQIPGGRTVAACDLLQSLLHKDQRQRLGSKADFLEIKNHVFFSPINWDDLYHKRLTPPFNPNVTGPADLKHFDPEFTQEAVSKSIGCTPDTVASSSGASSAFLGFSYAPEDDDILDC
Sequence of Mitogen-activated protein kinase 13 (O15264 whole entry): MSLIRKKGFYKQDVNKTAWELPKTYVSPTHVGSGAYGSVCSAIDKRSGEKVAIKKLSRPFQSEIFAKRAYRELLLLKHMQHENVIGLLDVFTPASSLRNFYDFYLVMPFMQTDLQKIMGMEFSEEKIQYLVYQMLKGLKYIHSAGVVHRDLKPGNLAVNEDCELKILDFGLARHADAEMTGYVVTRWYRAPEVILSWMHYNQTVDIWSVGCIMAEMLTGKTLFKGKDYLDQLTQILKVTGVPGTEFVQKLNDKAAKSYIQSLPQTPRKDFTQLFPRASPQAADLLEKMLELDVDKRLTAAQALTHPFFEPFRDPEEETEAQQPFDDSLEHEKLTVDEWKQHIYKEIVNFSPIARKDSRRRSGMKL

As to `FC(F)(F)c1ccc(CNc2ccc(Cc3c[nH]c4ncc(Cl)cc34)cn2)cn1` [PEXIDARTINIB], in the data set on Mus musculus [1], the Activity is listed as more than 99%.

As for `COc1ncc(F)cc1CNc1ccc(Cc2c[nH]c3ncc(C)cc23)c(F)n1` [PLX-5622], the IC50 in data set [2], in [5], in data set [6], in data set [9], in data set [10] and in data set [15] was more than 1000 nM each time. Besides, the IC50 (in [16]; in data set [17]; against Misshapen-like kinase 1; in [20]; in data set [23]; in [24]) was more than 1000 nM each time. In addition, the half-inhibitory concentration (IC50) in data set [28], in [29] and in data set [31] was more than 1000 nM each time. Also, the Activity in the data set with Mus musculus [3] is given as 2; in the data set on Mus musculus [4], 7; in [7], 0.13; in data set [8] it was 68.859%; in the data set on Mus musculus [11], 0; in the data set on Mus musculus [12] it was 0. Moreover, the Activity in the data set on Mus musculus [13] came out at 0 pg; in the data set with Mus musculus [14], 10; in data set [18], 96.141%; in the data set with Mus musculus [19], 14098.06 pg; in data set [21], 11.641 RPKM; in [22] it was 13.681 RPKM. For the same compound, the Activity turned out to be 0.03 meter/s with Mus musculus [27], 16.426 RPKM in [30] and 0 in the data set with Mus musculus [32]. In addition, in data set [25], the Time is recorded as 6.755 s. The concentration at 336 h in data set [26] was determined as 963 ng/mL.
